HKDC1 inh = inhibitors of human hexokinase HKDC1. AID 493160. inhibition, % at 20 µM. recombinant HKDC1, G6PDH/diaphorase resazurin coupled fluorescence. 0.16% of 340,000 active. Q2TB90;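 active = inhibition above about 35% when tested at 20 µM, limit read from the data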;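 note: plate controls were DMSO wells with enzyme for no effect and DMSO wells lacking enzyme for full effect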
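Test system: Recombinant HKDC1 (HK5) hexokinase enzyme, produced in-house | Input: HKDC1 at 5 µg/mL | Buffer or medium: Tris pH 8.0 buffer with MgCl2, Tween-20, BSA, BME | Schedule: 90 min reaction incubation at room temperature, dark | Technique: Resazurin-to-resorufin fluorescence via G6PDH and diaphorase coupling, 525/613 nm | Controls: DMSO wells with and without enzyme mix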
STEP inh = blocks human striatal-enriched tyrosine phosphatase; P54829; recombinant STEP, OMFP fluorogenic substrate, fluorescence; inhibition, % at 20 µM; 0.25% of 360,000 active;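 active = inhibition at 20 µM, scaled per plate between control wells, above about 37%, limit read from the data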;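 note: 0% = DMSO with enzyme and substrate and 100% = substrate only without enzyme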
Target sequence (P54829 whole entry, looked up): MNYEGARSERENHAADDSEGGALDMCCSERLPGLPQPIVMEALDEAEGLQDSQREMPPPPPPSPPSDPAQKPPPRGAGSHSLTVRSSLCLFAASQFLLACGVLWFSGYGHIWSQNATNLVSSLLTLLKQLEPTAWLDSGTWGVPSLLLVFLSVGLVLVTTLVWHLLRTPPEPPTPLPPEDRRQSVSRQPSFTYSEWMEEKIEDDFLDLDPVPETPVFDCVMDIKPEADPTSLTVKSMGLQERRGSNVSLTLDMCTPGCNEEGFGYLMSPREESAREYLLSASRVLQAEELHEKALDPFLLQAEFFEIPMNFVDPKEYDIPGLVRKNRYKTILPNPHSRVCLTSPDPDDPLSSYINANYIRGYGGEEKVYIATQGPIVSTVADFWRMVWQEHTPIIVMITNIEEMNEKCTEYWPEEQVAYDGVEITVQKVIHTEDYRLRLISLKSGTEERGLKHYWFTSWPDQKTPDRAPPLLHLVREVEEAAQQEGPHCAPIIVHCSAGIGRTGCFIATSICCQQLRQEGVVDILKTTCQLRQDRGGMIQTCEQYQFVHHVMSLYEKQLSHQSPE
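medium = Bis-Tris buffer pH 6.0, 2.5 mM DTT, 0.005% Tween 20 | test system = STEP (striatal-enriched tyrosine phosphatase) enzyme, cell-free | measure = normalized % inhibition | compound dosing = 20 µM, 1% DMSO | also added = 25 µM OMFP | schedule = reaction 20 min, ambient temperature | measured by = fluorescence read at 480 nm ex / 540 nm em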
DNMT1 block = blocks human DNA methyltransferase DNMT1; DNMT1 molecular beacon, Hinp1I cleavage, fluorescence; inhibition (reported as % activation of signal), % at 10 µM; 0.83% of 360,000 active; AID 588458; in the data active = inhibition above about 50%
LMPTP inh = blocks human LMPTP phosphatase; 0.22% of 360,000 active; P24666; inhibition, % at 20 µM; recombinant LMPTP-A, OMFP fluorogenic substrate, fluorescence intensity;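 active = compounds that cut the enzyme signal by at least half of the control window in the single-dose screen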;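 note: plate controls were DMSO wells with enzyme plus substrate for no effect and substrate without enzyme for full effect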
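Test system – LMPTP-A phosphatase enzyme · Quantity – 0.625 nM LMPTP-A final · Reagent – OMFP substrate, 400 µM final · Dosing – one test concentration per compound, 20 µM, with 3% DMSO overall · Timing – 50 min enzyme reaction at room temperature, protected from light · Detection – fluorescence intensity · Controls – substrate-only low control, DMSO enzyme-plus-substrate high control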
Scp1 inh = blocks human Scp-1 phosphatase activity; AID 493091; Q9GZU7; Recombinant Scp1, phosphopeptide, malachite green phosphate absorbance; inhibition, % at 20 µM; 0.88% of 340,000 active;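 active = inhibition above about 50% at 20 µM, limit read from the data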;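 note: plate controls were DMSO wells with enzyme for no effect and wells lacking enzyme for full effect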
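assay system = SCP-1 phosphatase catalytic domain, residues 76-261 | buffer or medium = 50 mM Tris acetate pH 5.5, 0.005% Tween-20, 10 mM MgCl2 | incubation = enzyme reaction 45 min at room temperature, colour 5 min, stabilisation 30 min | signal = Phosphate-binding colour reagent, absorbance read at 630 nm | measure = % inhibition at 20 µM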
SUMO1-SIM PPI = modulators of human SUMO1-mediated protein-protein interactions | P63165 | SUMO1 binding to a labelled peptide, TR-FRET, 1 h | inhibition, % at 20 µM | 0.33% of 360,000 active; in the data active = inhibition above about 37%
Target sequence (P63165 whole entry, looked up): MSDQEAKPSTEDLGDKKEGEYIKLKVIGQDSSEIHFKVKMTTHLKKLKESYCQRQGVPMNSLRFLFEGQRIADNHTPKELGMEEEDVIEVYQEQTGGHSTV
Scp-1 conf = Scp-1 (human) inhibition, single-dose confirmed | shares compounds with Scp1 inh | recombinant SCP-1 catalytic domain, phosphate release, malachite green absorbance | inhibition, % at 20 µM | 61% of 2,500 active;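 note: plate controls were DMSO with enzyme for no effect and buffer wells lacking enzyme for full effect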
MG interference = interferes with malachite green readout, flagging false Scp-1 hits; Colorimetric interference counterscreen, malachite green absorbance 630 nm; shares compounds with Scp1 inh; 2,500 tested, under 10 active; apparent inhibition (interference), % at 20 µM;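 note: compounds added after enzyme reaction finished so only phosphate colour detection is probed; plate controls were DMSO wells with completed Scp-1 reaction for no effect and substrate wells lacking enzyme for full effect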
Scp1 DSF = binds human Scp-1, shifting its melting temperature | shares compounds with Scp1 inh | Recombinant SCP1, Sypro Orange thermal shift Tm | thermal shift relative to vanadate control, % at 40 µM | 25% of 1,500 active | AID 540329;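 active = substances whose mean melting-temperature shift, as a percentage of the reference inhibitor's shift, reaches about 5.3%, limit read from the data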;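 note: 0% = Tm of DMSO wells and 100% = Tm with sodium orthovanadate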
DNMT1 interf DR = shows spectral interference in the DNMT1 beacon assay | IC50, µM | molecular beacon fluorescence, spectral interference counter-screen | shares compounds with DNMT1 block | 200 tested, under 10 active; call rule not given here
DNMT1 inh conf = DNMT1 inhibition confirmation, single concentration. shares compounds with DNMT1 block. DNMT1 molecular beacon HinP1I cleavage, fluorescence. inhibition, % at 10 µM. 8% of 2,300 active. AID 602385;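 active = average inhibition of at least 30% in the single-concentration confirmation test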
Beacon interf = counter-screen for DNMT1 inhibitors: spectral interference | activation (fluorescence interference), % at 10 µM | DNMT1 molecular beacon spectral interference counterscreen, fluorescence 485/520 | 1% of 2,300 active | AID 602387 | shares compounds with DNMT1 block;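 active = activation of at least 30% at 10 µM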;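 note: DNMT1 catalytic domain with a HinP1I cleavage step and a FAM/dabcyl DNA beacon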
* = called active by the depositor. The list is not random: actives were taken first. Their share in the collection is about 1.8%.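 Rule for the calls, unless noted: active = inhibition of at least 30% at 20 µM; inactive = the rest.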

`O=C(Cn1ccc2ccccc2c1=O)NCCC(=O)Nc1cccc(Cl)c1` gave HKDC1 inh -4, STEP inh -1, DNMT1 block 0, LMPTP inh 0, Scp1 inh -2 and SUMO1-SIM PPI 2.
O=C(CCc1c[nH]c2ccccc12)NC(Cc1ccccc1)C(=O)O (centres undefined) was read as HKDC1 inh -2, STEP inh 2, DNMT1 block 2, LMPTP inh -2, Scp1 inh -5 and SUMO1-SIM PPI 5.
COc1cccc(CNc2nc(NC(C)C)nc3ccsc23)c1 was read as STEP inh 3, DNMT1 block -1, LMPTP inh 41 and SUMO1-SIM PPI 0.
For CCSc1cc(N2CCCC2)nc(-c2ccc(C)cc2)n1 the results were HKDC1 inh -7, STEP inh 3, DNMT1 block -4, LMPTP inh 1, Scp1 inh -6 and SUMO1-SIM PPI -2.
Screening CCCCN1C(=O)C(=O)NC[C@@H]1CCCCN returned HKDC1 inh -3, STEP inh -1, DNMT1 block 0, LMPTP inh -5, Scp1 inh -3 and SUMO1-SIM PPI 0.
`Cc1cc(C(=O)O)ccc1-c1ccc(/C=C2\NC(=O)N(Cc3ccc(F)cc3)C2=O)o1` gave HKDC1 inh 8, STEP inh 9, DNMT1 block 64*, LMPTP inh 9, Scp1 inh 73*, SUMO1-SIM PPI 29, Scp-1 conf 65*, MG interference -6, Scp1 DSF 9.4*, DNMT1 inh conf 20 and Beacon interf 0.
`N=C1C(c2nc3ccccc3s2)=C(O)CN1NC(=O)c1c[nH]c2ccccc12` gave HKDC1 inh -1, STEP inh 37, DNMT1 block 65*, LMPTP inh 35, Scp1 inh 64*, SUMO1-SIM PPI -7, Scp-1 conf 54*, MG interference -15, Scp1 DSF 4, DNMT1 inh conf 2 and Beacon interf 0.
Cc1ccc(NC(=O)CN2C(=O)N/C(=C\c3cccn3-c3cccc(C(=O)O)c3)C2=O)cc1 was read as HKDC1 inh 10, STEP inh 12, DNMT1 block 91*, LMPTP inh 15, Scp1 inh 67*, SUMO1-SIM PPI 5, Scp-1 conf 55*, MG interference -20, Scp1 DSF 6.2*, DNMT1 interf DR >99, DNMT1 inh conf 60* and Beacon interf 0.
`O=C(NCc1ccccc1Cl)[C@H]1CCCN1C(=O)[C@H]1CCCN1C(=O)c1ccc(Cl)cc1` gave LMPTP inh -1 and SUMO1-SIM PPI 10.
Screening CN(CCC#N)C(=O)COC(=O)c1c2c(nc3ccccc13)/C(=C\c1ccco1)CC2 returned HKDC1 inh 16, STEP inh 37, DNMT1 block 77*, LMPTP inh 67*, Scp1 inh 84*, SUMO1-SIM PPI 57*, Scp-1 conf 53*, MG interference -11, Scp1 DSF 10*, DNMT1 inh conf 8 and Beacon interf 6.
Screening CC1=NNC(=O)C1CCC(=O)N/N=C/c1ccc(Cl)cc1 (centres undefined) returned HKDC1 inh -8, STEP inh 5, DNMT1 block 2, LMPTP inh 1, Scp1 inh -1 and SUMO1-SIM PPI -1.
`Cc1ccc(NC(=O)CN(C)C(=O)c2cc(-c3ccco3)nc3ccccc23)cc1` gave HKDC1 inh 9, STEP inh 4, DNMT1 block 75*, LMPTP inh 25, Scp1 inh 76*, SUMO1-SIM PPI 12, Scp-1 conf 68*, MG interference -13, Scp1 DSF 6.2*, DNMT1 inh conf 11 and Beacon interf 5.
Screening Cn1c(N)c(C(=O)COC(=O)c2cc(-c3ccco3)nc3ccccc23)c(=O)n(C)c1=O returned HKDC1 inh 22, STEP inh 8, DNMT1 block 110*, LMPTP inh 62*, Scp1 inh 73*, SUMO1-SIM PPI 31, Scp-1 conf 67*, MG interference -14, Scp1 DSF 15*, DNMT1 interf DR >99, DNMT1 inh conf 31* and Beacon interf 0.
CCOC(=O)C1CCN(c2c(NCCCN3CCN(Cc4ccccc4)CC3)c(=O)c2=O)CC1 was read as HKDC1 inh -7, STEP inh 0, DNMT1 block 0, LMPTP inh -3, Scp1 inh -6 and SUMO1-SIM PPI -4.
For O=[N+]([O-])c1ccc(-c2ccc(/C=N/n3cnnc3)o2)c(Br)c1 the results were HKDC1 inh -4, STEP inh 7, DNMT1 block 6, LMPTP inh 1, Scp1 inh 1 and SUMO1-SIM PPI -25.
For O=C1Nc2ccc(S(=O)(=O)NCc3ccccn3)c3cccc1c23 the results were HKDC1 inh 7, STEP inh 16, DNMT1 block 54*, LMPTP inh 13, Scp1 inh 86*, SUMO1-SIM PPI -9, Scp-1 conf 61*, MG interference -6, Scp1 DSF -8, DNMT1 inh conf 1 and Beacon interf 4.
`O=C(O)CC/C(=C/c1cccc(NC(=O)c2ccccc2Cl)c1)c1nc2ccccc2s1` gave HKDC1 inh 7, STEP inh -2, DNMT1 block -22, LMPTP inh 1, Scp1 inh -1 and SUMO1-SIM PPI -5.
O=C(O)c1cc(-c2ccco2)nc2cc3ccccc3cc12 was read as HKDC1 inh 11, STEP inh 31, DNMT1 block 76*, LMPTP inh 1, Scp1 inh 91*, SUMO1-SIM PPI 38*, Scp-1 conf 34*, MG interference -15, Scp1 DSF 4, DNMT1 inh conf 2 and Beacon interf 5.

Source: PubChem BioAssay (Sanford-Burnham Center for Chemical Genomics)
